Consider three compounds from ChEMBL document CHEMBL4219033, “Anticancer activity profiling of parthenolide analogs generated via P450-mediated chemoenzymatic synthesis” (2018).

Format in all cases: functional
Assay [1] deals with Jurkat. Put plainly: Cytotoxicity against human Jurkat cells assessed as cell viability ratio at 10 uM after 24 hrs by MTT assay relative to control. Summed up: (§1)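 Suspension lines grown in α-MEM plus 10% FBS and penicillin-streptomycin, 37 °C, 5% CO2. Seeded at 30,000 cells/well in phenol-red-free α-MEM and rested 15 h. Exposed to 10 µM, or 2 µM in the lower-dose repeat, at 1% DMSO final for 24 h. 5 mg/ml MTT added directly for 3 h at 37 °C. Plates spun, formazan dissolved in DMSO, OD read at 550 nm. Viability relative to vehicle.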
A general note: Formazan colour is commonly taken as a measure of viable cells.

Assay [2] relates to JeKo-1. The experiment in a line: Cytotoxicity against human JeKo1 cells assessed as cell viability ratio at 10 uM after 24 hrs by MTT assay relative to control. In short, it runs like this:
as §1

Assay [3] concerns HeLa. The experiment in a line: Cytotoxicity against human HeLa cells assessed as cell viability ratio at 10 uM after 24 hrs by MTT assay relative to control. Summed up: (§2)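 Adherent lines in DMEM plus 10% FBS and penicillin-streptomycin, 37 °C, 5% CO2, lifted with Accutase. Seeded at 500–10,000 cells/well and rested 15 h. Compounds from 10 mM DMSO stocks dosed at 10 µM final, 1% DMSO final, n = 5, for 24 h. Medium then swapped for 1 mg/ml MTT in phenol-red-free medium for 3 h at 37 °C. Formazan dissolved in DMSO, OD read at 550 nm. Viability normalised to 1% DMSO vehicle control.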

Assay [4] concerns A549. The experiment in a line: Cytotoxicity against human A549 cells assessed as cell viability ratio at 10 uM after 24 hrs by MTT assay relative to control. In short, it runs like this:
as §2

Assay [5] has as its system HCT-116. The experiment in a line: Cytotoxicity against human HCT116 cells assessed as cell viability ratio at 10 uM after 24 hrs by MTT assay relative to control.
In assay [6] the test system is SJSA-1. Put plainly: Cytotoxicity against human SJSA1 cells assessed as cell viability ratio at 10 uM after 24 hrs by MTT assay relative to control. In short, it runs like this:
as §2

Assay [7] has as its system SK-N-MC. The experiment in a line: Cytotoxicity against human SK-N-MC cells assessed as cell viability ratio at 10 uM after 24 hrs by MTT assay relative to control. Summed up:
as §2

Assay [8] deals with PC-3. The experiment in a line: Cytotoxicity against human PC3 cells assessed as cell viability ratio at 10 uM after 24 hrs by MTT assay relative to control. Summed up: as §2
Assay [9] has as its system MDA-MB-231. The experiment in a line: Cytotoxicity against human MDA-MB-231 cells assessed as cell viability ratio at 10 uM after 24 hrs by MTT assay relative to control. In short, it runs like this: as §2
Assay [10] deals with SK-MEL-2. The experiment in a line: Cytotoxicity against human SK-MEL-2 cells assessed as cell viability ratio at 10 uM after 24 hrs by MTT assay relative to control. In short, it runs like this: as §2
Assay [11] relates to Jurkat. The experiment in a line: Cytotoxicity against human Jurkat cells assessed as cell viability at 2 uM after 24 hrs by MTT assay relative to control. The settings on record: read-out: Activity. Summed up:
as §1

Assay [12] has as its system JeKo-1. The experiment in a line: Cytotoxicity against human JeKo1 cells assessed as cell viability at 2 uM after 24 hrs by MTT assay relative to control. The settings on record: JeKo-1, 24 h, read-out: Activity. In short, it runs like this: as §1
The subject of assay [13] is Jurkat. The experiment in a line: Cytotoxicity against human Jurkat cells assessed as cell viability at 10 uM after 24 hrs by MTT assay relative to control. The settings on record: read-out: Activity. Summed up: as §1
For assay [14], the system named is JeKo-1. Put plainly: Cytotoxicity against human JeKo1 cells assessed as cell viability at 10 uM after 24 hrs by MTT assay relative to control. The settings on record: JeKo-1, 24 h, read-out: Activity. In short, it runs like this: as §1
The test system of assay [15] is HeLa. The experiment in a line: Cytotoxicity against human HeLa cells assessed as cell viability at 10 uM after 24 hrs by MTT assay relative to control. The settings on record: read-out: Activity. Summed up:
as §2

Assay [16] has as its system A549. Put plainly: Cytotoxicity against human A549 cells assessed as cell viability at 10 uM after 24 hrs by MTT assay relative to control. The settings on record: A549, 24 h, read-out: Activity. In short, it runs like this: as §2
Assay [17] concerns HCT-116. Put plainly: Cytotoxicity against human HCT116 cells assessed as cell viability at 10 uM after 24 hrs by MTT assay relative to control. The conditions noted are these: HCT-116, 24 h, read-out: Activity. Summed up:
as §2

The test system of assay [18] is SJSA-1. The experiment in a line: Cytotoxicity against human SJSA1 cells assessed as cell viability at 10 uM after 24 hrs by MTT assay relative to control. The settings on record: SJSA-1, 24 h, read-out: Activity. In short, it runs like this: as §2
Assay [19] concerns SK-N-MC. Put plainly: Cytotoxicity against human SK-N-MC cells assessed as cell viability at 10 uM after 24 hrs by MTT assay relative to control. The conditions noted are these: read-out: Activity. Summed up:
as §2

The test system of assay [20] is PC-3. The experiment in a line: Cytotoxicity against human PC3 cells assessed as cell viability at 10 uM after 24 hrs by MTT assay relative to control. The settings on record: PC-3, 24 h, read-out: Activity. In short, it runs like this: as §2
Assay [21] has as its system MDA-MB-231. The experiment in a line: Cytotoxicity against human MDA-MB-231 cells assessed as cell viability at 10 uM after 24 hrs by MTT assay relative to control. The settings on record: MDA-MB-231, 24 h, read-out: Activity. In short, it runs like this:
as §2

Assay [22] has as its system SK-MEL-2. Put plainly: Cytotoxicity against human SK-MEL-2 cells assessed as cell viability at 10 uM after 24 hrs by MTT assay relative to control. The settings on record: SK-MEL-2, 24 h, read-out: Activity. Summed up:
as §2

Assay [23] relates to Jurkat. The experiment in a line: Cytotoxicity against human Jurkat cells assessed as cell viability after 24 hrs by MTT assay. The settings on record: read-out: LC50 (the source's name). In short, it runs like this:
(§3)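 Suspension cells grown in α-MEM with 10% FBS and penicillin-streptomycin, seeded at 30,000 cells/well in phenol red-free medium and held 15 h before treatment. Compounds diluted from 10 mM DMSO stocks, final 1% DMSO, for 24 h. MTT (5 mg/ml stock) added directly for 3 h at 37 °C, then centrifugation, DMSO solubilization, OD 550 nm. LC50 from dose-response curves normalized to vehicle.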

Assay [24] deals with JeKo-1. The experiment in a line: Cytotoxicity against human JeKo1 cells assessed as cell viability after 24 hrs by MTT assay. The conditions noted are these: JeKo-1, 24 h, read-out: LC50 (the source's name). Summed up: as §3
The subject of assay [25] is HeLa. The experiment in a line: Cytotoxicity against human HeLa cells assessed as cell viability after 24 hrs by MTT assay. The conditions noted are these: read-out: LC50 (the source's name). In short, it runs like this: (§4)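 Adherent cells grown in DMEM with 10% FBS and penicillin-streptomycin, dissociated with Accutase, seeded at 500–10,000 cells/well and held 15 h before treatment. Compounds diluted from 10 mM DMSO stocks, final 1% DMSO, for 24 h at 37 °C, 5% CO2. Medium replaced with 1 mg/ml MTT for 3 h, formazan dissolved in DMSO, OD 550 nm. LC50 from dose-response curves normalized to 1% DMSO vehicle.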

The test system of assay [26] is A549. The experiment in a line: Cytotoxicity against human A549 cells assessed as cell viability after 24 hrs by MTT assay. The conditions noted are these: A549, 24 h, read-out: LC50 (the source's name). In short, it runs like this:
as §4

Assay [27] deals with HCT-116. The experiment in a line: Cytotoxicity against human HCT116 cells assessed as cell viability after 24 hrs by MTT assay. The conditions noted are these: HCT-116, 24 h, read-out: LC50 (the source's name). In short, it runs like this:
as §4

Assay [28] has as its system SJSA-1. Put plainly: Cytotoxicity against human SJSA1 cells assessed as cell viability after 24 hrs by MTT assay. The settings on record: SJSA-1, 24 h, read-out: LC50 (the source's name). Summed up: as §4
The test system of assay [29] is SK-N-MC. The experiment in a line: Cytotoxicity against human SK-N-MC cells assessed as cell viability after 24 hrs by MTT assay. The conditions noted are these: read-out: LC50 (the source's name). Summed up: as §4
Assay [30] deals with PC-3. Put plainly: Cytotoxicity against human PC3 cells assessed as cell viability after 24 hrs by MTT assay. The settings on record: PC-3, 24 h, read-out: LC50 (the source's name). Summed up:
as §4

The subject of assay [31] is MDA-MB-231. The experiment in a line: Cytotoxicity against human MDA-MB-231 cells assessed as cell viability after 24 hrs by MTT assay. The conditions noted are these: MDA-MB-231, 24 h, read-out: LC50 (the source's name). Summed up: as §4
Assay [32] concerns SK-MEL-2. Put plainly: Cytotoxicity against human SK-MEL-2 cells assessed as cell viability after 24 hrs by MTT assay. The conditions noted are these: SK-MEL-2, 24 h, read-out: LC50 (the source's name). In short, it runs like this: as §4

Turning to `C=C1C(=O)O[C@@H]2[C@H]3O[C@]3(C)CC/C=C(\C)[C@@H](O)C[C@@H]12`, the “fold change (FC)” value turned out to be 1 with Jurkat [1]; 1 with JeKo-1 [2]; 0.2 in the assay on HeLa [3]; 1 in the assay on A549 [4]; 1 in the assay on HCT-116 [5]; 0.9 with SJSA-1 [6]. Besides, the “fold change (FC)” value in the assay with SK-N-MC [7] amounted to 1; in the assay with PC-3 [8] it was 1; with MDA-MB-231 [9], 0.9; with SK-MEL-2 [10], 1.

For the compound `C=C1C(=O)O[C@@H]2C3O[C@]3(C)CC/C=C(\C)CC[C@@H]12` (some centres not stated), the viability at 2 µM in the assay with Jurkat [11] and with JeKo-1 [12] was 100% each time. In addition, the viability at 10 µM in the assay on Jurkat [13] came to 70.3%; in the assay with JeKo-1 [14], 47.5%; in the assay on HeLa [15] it was 35%; in the assay with A549 [16], 85%; with HCT-116 [17], 104%; in the assay with SJSA-1 [18], 100%. Further, the viability at 10 µM in the assay with SK-N-MC [19] was found to be 30%; in the assay on PC-3 [20], 82.6%; in the assay on MDA-MB-231 [21], 67%; in the assay with SK-MEL-2 [22], 95.8%. Further, the CC50 in the assay on Jurkat [23] amounted to 16.9 µM; in the assay with JeKo-1 [24], 10 µM; in the assay on HeLa [25], 9 µM; in the assay on A549 [26] it was 29.7 µM; in the assay with HCT-116 [27], 18 µM; in the assay on SJSA-1 [28] it was 42.4 µM. The CC50 with SK-N-MC [29] stood at 4.7 µM; in the assay on PC-3 [30], 20.5 µM; with MDA-MB-231 [31], 18.3 µM; in the assay with SK-MEL-2 [32], 24.9 µM.

With `C=C1C(=O)O[C@@H]2[C@H]3O[C@]3(C)CC/C=C(\CO)CC[C@@H]12`, the “fold change (FC)” value is recorded as 1 with Jurkat [1]; 1 in the assay with JeKo-1 [2]; 0.3 in the assay with HeLa [3]; 0.9 with A549 [4]; 0.9 in the assay on HCT-116 [5]; 0.9 in the assay with SJSA-1 [6]. For the same compound, the “fold change (FC)” value in the assay on SK-N-MC [7], in the assay on PC-3 [8], in the assay on MDA-MB-231 [9] and with SK-MEL-2 [10] was 1 in each case.
